Measurements from article PMC5367588 (International Journal of Nanomedicine, 2017).

Key:
[1] = tested on: HepG2, MCF-7, and SW480 cells; assay: In vitro cytotoxicity; format: cell-based; details: MTT assay, three cell lines, 48 h
How it was run: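 Cells grown in RPMI 1640 or L-15 with 10% FBS were seeded at 5,000 cells/well and left to attach overnight. Graded concentrations of test compound were applied in quintuplicate for 48 h at 37°C and 5% CO2. MTT was added for 4 h and absorbance read at 490 nm. IC50 was taken as the concentration giving 50% growth inhibition; the assay was run three times.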

[2] = In vivo pharmacokinetics and biodistribution; parameters: species or system tumor-bearing nude mice; details: for AUC0–inf / MRT0–inf: i.v. 5.0 mg/kg 10-HCPT injection or 35.1 mg/kg compound F solution, mice, n=6; for T2/1: blood circulation, i.v. single dose equal to 10-HCPT 5 mg/kg, tumor-bearing mice; for AUC(0-inf) / MRT inf: female, BALB/c (nude), mouse, iv, 5 mg/kg
How it was run: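 Tumor-bearing nude mice (n=6 per group) got one i.v. dose of free parent drug 5 mg/kg or parent-equivalent conjugate. Orbital blood was taken from 10 min to 48 h, and heart, liver, spleen, lung, kidney, brain and tumor were collected. Plasma or saline tissue homogenate was hydrolysed with 0.1 N NaOH (37°C, 20 min), then neutralised with HCl. Camptothecin internal standard was added before acetonitrile extraction. Parent drug was quantified by UPLC/MS and PK parameters derived with software.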

[3] = Water solubility of the prodrug; format: physicochemical; details: prodrug relative to 10-HCPT
[4] = Drug release from conjugates in phosphate-buffered saline; format: physicochemical
How it was run: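 Conjugate at 0.5 mg/mL final in 0.01 mol/L PBS at pH 3.0, 4.0, 5.0, 6.0 and 7.4, held at 37°C for 48 h. Supernatants were analysed by UPLC/MS in MRM mode using the 477.0/433.1 transition for the released ester.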

[5] = tested on: tumor-bearing nude mouse models; assay: In vivo antitumor efficacy; parameters: species or system mice; details: for tumor growth inhibition effect (TIR): tail vein injection, equivalent to 5.0 mg/kg 10-HCPT once a day for 14 days, n=8
How it was run: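 Dosing began in tumor-bearing nude mice once tumors reached ~50–100 mm3; groups (n=8) were balanced for weight and tumor size. Mice received saline, commercial parent-drug injection 5.0 mg/kg, or conjugate 35.1 mg/kg (parent-equivalent 5.0 mg/kg) by tail vein once daily for 14 days. Tumor volume (a×b²/2) was measured every 2 days; toxicity was judged from behaviour and weight loss.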

[6] = Characterization of compound F self-assembly micelles; format: physicochemical; details: in water
[7] = Drug release from conjugates in plasma; format: in vitro ADME, human; details: for amount of compound B released from the conjugate: plasma
How it was run: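 Conjugate stock (5.0 mg/mL) was added to human serum to 0.5 mg/mL final, with camptothecin internal standard at 1.0 µg/mL final, at 37°C. Samples were taken from 0.5 to 48 h, protein-precipitated with acetonitrile, centrifuged, dried under N2 at 40°C and reconstituted in acetonitrile. Analysis was by UPLC/MS against serum standards of 0.5–1,000 ng/mL using the internal standard method.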

[8] = once a day for 14 days, tail vein

Which “cytotoxicity (in words)” value [1] does the source give for 5-carbonyl caproic acid here?
Its value is “almost no cytotoxicity”.

What does the source list for “10-HCPT-thiosemicarbazide-PEG2000-MeO conjugate [compound F]”?
AUC0–inf ([2]; Heart): 3,795.7±1,539.3 µg/L h; MRT0–inf ([2]; Heart): 4.379 ± 1.171 h; AUC0–inf ([2]; Kidney): 1,260.4±585.8 µg/L h; MRT0–inf ([2]; Kidney): 2.948 ± 0.548 h; AUC0–inf ([2]; Liver): 52,688.4±3,111.2 µg/L h; MRT0–inf ([2]; Liver): 10.07 ± 0.957 h; AUC0–inf ([2]; Lung): 293,117.9±31,343.1 µg/L h; MRT0–inf ([2]; Lung): 6.96 ± 0.178 h; AUC0–inf ([2]; Plasma): 173,410.1±13,824.5 µg/L h; MRT0–inf ([2]; Plasma): 28.975 ± 1.238 h; AUC0–inf ([2]; Spleen): 8,993.1±1,534.3 µg/L h; MRT0–inf ([2]; Spleen): 7.756 ± 1.518 h; AUC0–inf ([2]; Tumor): 162,823.9±19,289.2 µg/L h; MRT0–inf ([2]; Tumor): 39.873 ± 4.549 h; T2/1 [2]: 10.516 ± 1.158 h; AUC0–inf in tumor relative to 10-HCPT solution ([2]; tumor): 7.76 fold; MRT0–inf in tumors compared with 10-HCPT solution ([2]; tumor): 4.31 fold; cytotoxicity (in words) [1]: strongest cytotoxicity; water solubility increase [3]: over 3,000 times; amount of compound B released from the conjugate ([4]; PBS pH 5.0, 37°C, after 4 h): ~100%; amount of compound B released from the conjugate ([4]; PBS pH 7.4, 37°C, after 1 h): 2%; amount of compound B released from the conjugate ([4]; PBS pH 7.4, 37°C, after 4 h): 8%; amount of compound B released from the conjugate ([4]; pH 7.4 PBS, after 48 h): < 30%; stability (in words) ([4]; phosphate-buffered saline (pH 7.4)): good stability; body weight change (in words) [5, 8]: did not cause significant loss of body weight; tumor volume (in words) ([5]; once a day for 14 days, tail vein, P<0.05): significantly smaller than that of the group treated with either saline or 10-HCPT solution; tumor growth inhibition effect (TIR) [5]: 82.66%±7.175; concentration at which conjugates self-assemble into micelles [6]: 7500 µg/mL; amount of compound B released from the conjugate ([7]; 37°C, after 1 h): 5%; amount of compound B released from the conjugate ([7]; 37°C, after 4 h): 15%; amount of compound B released from the conjugate ([7]; after 48 h): < 30%; stability (in words) ([7]; rat plasma): good stability

Which results are given for `CC[C@@]1(O)C(=O)OCc2c1cc1n(c2=O)Cc2cc3cc(O)ccc3nc2-1` [10-HCPT, 10-Hydroxycamptothecin, reference compound]?
T2/1 [2]: 1.859 ± 1.385 h; AUC(0-inf) ([2]; heart): 11600 ng·h/mL; MRT inf ([2]; heart): 6.18 ± 1.5 h; AUC(0-inf) ([2]; kidney): 2090 ng·h/mL; MRT inf ([2]; kidney): 5.96 ± 1.09 h; AUC(0-inf) ([2]; liver): 28700 ng·h/mL; MRT inf ([2]; liver): 5.69 ± 0.845 h; AUC(0-inf) ([2]; lung): 130000 ng·h/mL; MRT inf ([2]; lung): 4.79 ± 0.648 h; AUC(0-inf) ([2]; plasma): 8410 ng·h/mL; MRT inf ([2]; plasma): 6.15 ± 0.964 h; AUC(0-inf) ([2]; spleen): 5040 ng·h/mL; MRT inf ([2]; spleen): 5.68 ± 0.771 h; AUC(0-inf) ([2]; tumor): 21000 ng·h/mL; MRT inf ([2]; tumor): 9.25 ± 1.03 h; body weight change (in words) [5, 8]: significant body weight loss; tumor growth inhibition effect (TIR) [5]: 63.85%±5.233
